Assay results: ChEMBL document CHEMBL1128245, “Dual-acting thromboxane receptor antagonist/synthase inhibitors: synthesis and biological properties of [2-substituted-4-(3-pyridyl)-1,3-dioxan-5-yl] alkenoic acids” (J Med Chem, 1995)

Experiments:
[1] = species: Homo sapiens; assay: In vitro inhibition of U-46,619-induced aggregation of unwashed human platelets.; type: functional; settings: for Kb: Homo sapiens, read-out: pA2 (converted)
Procedure, shortened: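 Citrated (3.2%) human venous blood spun at 200g for 10 min. Platelet-rich plasma aggregated with U46619 with or without several antagonist concentrations.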

[2] = biological target: T1, Prostacyclin synthase (Homo sapiens, UniProt Q16647); assay: In vitro inhibition of Prostaglandin I2 synthase in cultured human endothelial cells
T1 sequence (Q16647 whole entry): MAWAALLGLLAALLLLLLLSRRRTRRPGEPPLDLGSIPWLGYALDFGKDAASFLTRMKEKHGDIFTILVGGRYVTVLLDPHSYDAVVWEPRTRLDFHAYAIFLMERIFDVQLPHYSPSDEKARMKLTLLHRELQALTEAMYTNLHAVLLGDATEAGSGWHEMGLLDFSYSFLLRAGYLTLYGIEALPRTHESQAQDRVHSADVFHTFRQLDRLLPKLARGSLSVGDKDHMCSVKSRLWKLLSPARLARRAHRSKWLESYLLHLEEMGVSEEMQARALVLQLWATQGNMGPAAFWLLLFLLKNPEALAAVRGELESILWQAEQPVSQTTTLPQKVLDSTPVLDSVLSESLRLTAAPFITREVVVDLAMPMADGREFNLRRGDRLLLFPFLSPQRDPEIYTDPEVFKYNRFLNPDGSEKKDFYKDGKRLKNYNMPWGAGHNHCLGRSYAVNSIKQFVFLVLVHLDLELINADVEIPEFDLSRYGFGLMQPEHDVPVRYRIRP

[3] = biological target: T2, Thromboxane-A synthase (Homo sapiens, UniProt P24557); assay: In vitro Inhibition of thromboxane synthase from human blood platelet microsomes
T2 sequence (P24557 whole entry): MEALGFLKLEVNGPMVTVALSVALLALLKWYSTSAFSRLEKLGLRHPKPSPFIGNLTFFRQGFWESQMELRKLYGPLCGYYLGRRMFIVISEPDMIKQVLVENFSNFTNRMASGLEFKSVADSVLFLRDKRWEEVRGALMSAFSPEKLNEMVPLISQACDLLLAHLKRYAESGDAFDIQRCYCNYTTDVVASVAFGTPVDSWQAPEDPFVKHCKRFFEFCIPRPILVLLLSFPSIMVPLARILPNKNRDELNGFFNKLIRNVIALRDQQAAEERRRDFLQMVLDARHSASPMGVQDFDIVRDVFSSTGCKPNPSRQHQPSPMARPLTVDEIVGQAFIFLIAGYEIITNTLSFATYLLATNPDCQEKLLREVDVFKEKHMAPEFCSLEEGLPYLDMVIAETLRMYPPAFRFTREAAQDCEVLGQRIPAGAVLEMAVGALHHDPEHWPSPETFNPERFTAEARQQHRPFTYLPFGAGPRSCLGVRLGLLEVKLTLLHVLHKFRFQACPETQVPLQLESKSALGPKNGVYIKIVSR
Procedure, shortened: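 Human blood platelet microsomes incubated with [1-14C]arachidonic acid with or without inhibitor. Conversion to labeled thromboxane B2 quantified radiochromatographically. n = 2.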

SMILES | Kb [1] | IC50 [2] | IC50 [3] | pA2 [1]
CC(C)(Cc1ccc(F)cc1C#N)C1OCC(C/C=C\CCC(=O)O)C(c2cccnc2)O1 (stereo unspecified) | 2.19 nM | 7000 nM | < 10 nM | –
O=C(O)CC/C=C\CC1COC(c2ccc3ccccc3c2)OC1c1cccnc1 (stereo unspecified) | 1780 nM | – | 50 nM | –
CC(C)(Oc1ccccc1O)C1OCC(C/C=C\CCC(=O)O)C(c2cccnc2)O1 (stereo unspecified) | 95.5 nM | > 100000 nM | 32 nM | –
O=C(O)CC/C=C\CC1COC(c2ccco2)OC1c1cccnc1 (stereo unspecified) | 1260 nM | – | 164 nM | –
O=C(O)CC/C=C\CC1COC(c2ccc([N+](=O)[O-])cc2)OC1c1cccnc1 (stereo unspecified) | 933 nM | 13000 nM | 39 nM | –
Cc1ccc(OC(C)(C)C2OCC(C/C=C\CCC(=O)O)C(c3cccnc3)O2)cc1 (stereo unspecified) | 631 nM | 25000 nM | 360 nM | –
COc1ccc(SC(C)(C)C2OCC(C/C=C\CCC(=O)O)C(c3cccnc3)O2)c([N+](=O)[O-])c1 (stereo unspecified) | 158 nM | – | 40 nM | –
CC(C)(Cc1ccc(F)cc1)C1OCC(C/C=C\CCC(=O)O)C(c2cccnc2)O1 (stereo unspecified) | 89.1 nM | 2000 nM | 45 nM | –
CC(=O)c1ccc(OC(C)(C)C2OCC(C/C=C\CCC(=O)O)C(c3cccnc3)O2)c([N+](=O)[O-])c1 (stereo unspecified) | 1.51 nM | 4000 nM | < 10 nM | –
CC(C)(Oc1ccc(Br)cc1)C1OCC(C/C=C\CCC(=O)O)C(c2cccnc2)O1 (stereo in doubt; 7p) | – | < 1000 nM | > 10000 nM | 5.61
CC(C)(Oc1ccc(S(C)(=O)=O)cc1)C1OCC(C/C=C\CCC(=O)O)C(c2cccnc2)O1 (stereo unspecified) | 91.2 nM | 8000 nM | 34 nM | –
COc1ccc(OC(C)(C)C2OCC(C/C=C\CCC(=O)O)C(c3cccnc3)O2)c([N+](=O)[O-])c1 (stereo unspecified) | 6.17 nM | 23000 nM | 37 nM | –
CC(C)(Oc1ccccc1F)C1OCC(C/C=C\CCC(=O)O)C(c2cccnc2)O1 (stereo unspecified) | 166 nM | < 1000 nM | 45 nM | –
O=C(O)CC/C=C\C[C@@H]1CO[C@H](c2ccccc2Cl)O[C@@H]1c1ccccc1O | 6.92 nM | – | > 100000 nM | –
CC(C)(Sc1ccccc1C#N)C1OCC(C/C=C\CCC(=O)O)C(c2cccnc2)O1 (stereo unspecified) | 316 nM | – | 40 nM | –
O=C(O)CC/C=C\CC1COC(c2ccsc2)OC1c1cccnc1 (stereo unspecified) | 1580 nM | – | 500 nM | –
O=C(O)CC/C=C\CC1COC(c2cccc3ccccc23)OC1c1cccnc1 (stereo unspecified) | 631 nM | – | 40 nM | –
CC(C)(Cc1ccccc1C#N)C1OCC(C/C=C\CCC(=O)O)C(c2cccnc2)O1 (stereo unspecified) | 27.5 nM | 14000 nM | 37 nM | –
O=C(O)CC/C=C\CC1COC(c2cccnc2)OC1c1cccnc1 (stereo unspecified) | 759 nM | – | 220 nM | –
CC(C)(C)c1ccc(OC(C)(C)C2OCC(C/C=C\CCC(=O)O)C(c3cccnc3)O2)cc1 (stereo unspecified) | 1910 nM | – | 280 nM | –
Cc1ccc(OC(C)(C)C2OCC(C/C=C\CCC(=O)O)C(c3cccnc3)O2)c(C#N)c1 (stereo in doubt; 7af) | 3.98 nM | 12000 nM | 25 nM | –
O=C(O)CC/C=C\CC1COC(c2ccc(Cl)cc2Cl)OC1c1cccnc1 (stereo unspecified) | 891 nM | 2500 nM | 42 nM | –
N#Cc1ccc(C2OCC(C/C=C\CCC(=O)O)C(c3cccnc3)O2)cc1 (stereo unspecified) | 1290 nM | > 100000 nM | 24 nM | –
O=C(O)CC/C=C\CC1COC(c2cccs2)OC1c1cccnc1 (stereo unspecified) | 1000 nM | – | 71 nM | –
CC(C)(Oc1ccc(F)cc1C#N)C1OCC(C/C=C\CCC(=O)O)C(c2cccnc2)O1 (stereo unspecified) | 0.708 nM | 37000 nM | 15 nM | –
Cc1ccc(OC(C)(C)C2OCC(C/C=C\CCC(=O)O)C(c3cccnc3)O2)c([N+](=O)[O-])c1 (stereo in doubt; 7y) | – | – | > 10000 nM | < 5
CC(C)(Oc1ccc(Br)cc1)C1OCC(C/C=C\CCC(=O)O)C(c2cccnc2)O1 (stereo in doubt; 7b) | – | 3400 nM | 51 nM | 6.42

SMILES | Kb [1] | IC50 [2] | IC50 [3] | pA2 [1]
CC(C)(Oc1ccccc1Br)C1OCC(C/C=C\CCC(=O)O)C(c2cccnc2)O1 (stereo unspecified) | 63.1 nM | 7000 nM | 29 nM | –
CC(C)(Oc1ccc(F)cc1[N+](=O)[O-])C1OCC(C/C=C\CCC(=O)O)C(c2cccnc2)O1 (stereo unspecified) | 2.51 nM | 9000 nM | 20 nM | –
COc1ccc(OC(C)(C)C2OCC(C/C=C\CCC(=O)O)C(c3cccnc3)O2)cc1 (stereo unspecified) | 302 nM | > 100000 nM | 41 nM | –
CC(C)(Oc1ccc(Br)cc1)C1OCC(C/C=C\CCC(=O)O)C(c2cccnc2)O1 (stereo in doubt; 7q) | – | 4000 nM | 22 nM | 6.48
Cc1ccc(OC(C)(C)C2OCC(C/C=C\CCC(=O)O)C(c3cccnc3)O2)c([N+](=O)[O-])c1 (stereo in doubt; 7w) | – | 33000 nM | 27 nM | 8.34
CC(C)(Oc1ccccc1)C1OCC(C/C=C\CCC(=O)O)C(c2cccnc2)O1 (stereo unspecified) | 75.9 nM | 75000 nM | 52 nM | –
O=C(O)CC/C=C\CC1COC(c2ccc(C(F)(F)F)cc2)OC1c1cccnc1 (stereo unspecified) | 1780 nM | – | 44 nM | –
CC(C)(Oc1ccc(C#N)cc1)C1OCC(C/C=C\CCC(=O)O)C(c2cccnc2)O1 (stereo unspecified) | 129 nM | 4000 nM | 46 nM | –
O=C(O)CC/C=C\CC1COC(c2ccc(Cl)c(Cl)c2)OC1c1cccnc1 (stereo unspecified) | 776 nM | 9000 nM | 42 nM | –
CC(C)(Oc1cccc(F)c1)C1OCC(C/C=C\CCC(=O)O)C(c2cccnc2)O1 (stereo unspecified) | 126 nM | 40000 nM | 26 nM | –
CSc1ccccc1OC(C)(C)C1OCC(C/C=C\CCC(=O)O)C(c2cccnc2)O1 (stereo unspecified) | 89.1 nM | > 100000 nM | 36 nM | –
CC(C)(Oc1ccccc1S(C)(=O)=O)C1OCC(C/C=C\CCC(=O)O)C(c2cccnc2)O1 (stereo unspecified) | 589 nM | 2000 nM | 45 nM | –
Cc1ccc(C#N)c(OC(C)(C)C2OCC(C/C=C\CCC(=O)O)C(c3cccnc3)O2)c1 (stereo unspecified) | 15.8 nM | > 100000 nM | 50 nM | –
CSc1ccc(OC(C)(C)C2OCC(C/C=C\CCC(=O)O)C(c3cccnc3)O2)cc1 (stereo unspecified) | 372 nM | 32000 nM | 39 nM | –
Cc1ccc(OC(C)(C)C2OCC(C/C=C\CCC(=O)O)C(c3cccnc3)O2)c(C#N)c1 (stereo in doubt; 7ac) | – | 47000 nM | 50 nM | 8.1
CC(C)(C1OCC(C/C=C\CCC(=O)O)C(c2cccnc2)O1)S(=O)(=O)c1ccccc1 (stereo unspecified) | 3160 nM | – | 40 nM | –
CC(C)(Sc1ccccc1)C1OCC(C/C=C\CCC(=O)O)C(c2cccnc2)O1 (stereo unspecified) | 200 nM | – | 40 nM | –
CSc1ccc(OC(C)(C)C2OCC(C/C=C\CCC(=O)O)C(c3cccnc3)O2)c([N+](=O)[O-])c1 (stereo unspecified) | 4.47 nM | 5000 nM | 22 nM | –
Cc1ccc(SC(C)(C)C2OCC(C/C=C\CCC(=O)O)C(c3cccnc3)O2)c([N+](=O)[O-])c1 (stereo unspecified) | 158 nM | – | 30 nM | –
CC(C)(Oc1ccccc1C#N)C1OCC(C/C=C\CCC(=O)O)C(c2cccnc2)O1 (stereo unspecified) | 13.2 nM | 3000 nM | 45 nM | –
COc1ccccc1OC(C)(C)C1OCC(C/C=C\CCC(=O)O)C(c2cccnc2)O1 (stereo unspecified) | 224 nM | 51000 nM | 60 nM | –
O=C(O)CC/C=C\CC1COC(c2ccccc2Cl)OC1c1cccnc1 (stereo unspecified) | 759 nM | – | 48 nM | –
CC(C)(Cc1ccccc1)C1OCC(C/C=C\CCC(=O)O)C(c2cccnc2)O1 (stereo unspecified) | 513 nM | 13000 nM | 12 nM | –
COC(=O)c1ccccc1OC(C)(C)C1OCC(C/C=C\CCC(=O)O)C(c2cccnc2)O1 (stereo unspecified) | 64.6 nM | 73000 nM | 66 nM | –
Cc1cccc(C#N)c1OC(C)(C)C1OCC(C/C=C\CCC(=O)O)C(c2cccnc2)O1 (stereo unspecified) | 25.1 nM | 60000 nM | 90 nM | –
O=C(O)CCCC/C=C(\c1ccccc1)c1cccnc1 [(E)-ISBOGREL] | – | > 100000 nM | – | –
